Bioassay records deposited in PubChem BioAssay by several laboratories.
Diaphorase inh: diaphorase inhibition or chemical oxidation counter-screen; diaphorase resazurin-to-resorufin fluorescence, NADH, 16 min; bacterial (C. kluyveri) enzyme, not human; inhibition, % at 20 µM; 0.69% of 190,000 active;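 active = primary screen inhibition at 20 µM above a set limit, cut at about 50% in these data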;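 note: plate controls were DMSO with full reaction for no effect and wells lacking NADH for full effect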
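Test system: diaphorase enzyme from Clostridium kluyveri; amount: diaphorase at 0.14 U/mL in enzyme working solution; detection: fluorescence of resorufin formed from resazurin, Ex 544/Em 590 nm; times: reaction incubation of 16 min at room temperature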
PfG6PD inh: PfG6PD (Plasmodium falciparum) enzyme inhibition | AID 504690 | inhibition, % at 20 µM | 0.78% of 350,000 active | PfGluPho enzyme, NADPH resazurin-diaphorase fluorescence;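 active = inhibition reaching at least a set limit at 20 µM in the primary screen, cut at about 59% in these data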;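 note: 0% = DMSO wells with substrate and 100% = DMSO wells lacking glucose-6-phosphate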
G6PDH counter: counter-screen for G6PDH assay hits: L. mesenteroides G6PDH inhibition | Purified L. mesenteroides G6PDH, diaphorase/resazurin coupled fluorescence, 45 min | inhibition, % at 5 µM | 0.12% of 200,000 active | AID 1020; in the data active = inhibition above about 50%
TbHK1 inh: T. brucei hexokinase 1 inhibition; recombinant TbHK1, G6PDH-coupled NADH A340; 0.11% of 220,000 active; AID 1430; inhibition, % at 10 µM;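 active = inhibition of 50% or more in the single-dose primary screen; inactive = inhibition below 50%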
HKDC1 inhibitor: HKDC1 (human) hexokinase inhibition | Q2TB90 | recombinant HKDC1, G6PDH/diaphorase resazurin coupled fluorescence | 0.16% of 340,000 active | AID 493160 | inhibition, % at 20 µM;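 active = inhibition above about 35% when tested at 20 µM, limit read from the data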;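 note: plate controls were DMSO wells with enzyme for no effect and DMSO wells lacking enzyme for full effect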
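Test system: HK5 enzyme. Quantity: 5 µg/mL HK5 final. Reagent: glucose and ATP substrates. Schedule: 90 min reaction incubation at room temperature, dark. Technique: resazurin-to-resorufin fluorescence via G6PDH and diaphorase coupling, 525/613 nm. Control set: DMSO wells with and without enzyme mix.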
PfG6PD confirm: PfG6PD inhibition, single-dose confirmed; shares compounds with PfG6PD inh; recombinant PfGluPho, NADPH-diaphorase-resazurin fluorescence; inhibition, % at 20 µM; 34% of 2,400 active;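 active = inhibition of at least 50% at 20 µM in any single replicate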;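 note: 0% = DMSO with substrate and 100% = DMSO lacking glucose-6-phosphate substrate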
Diaphorase 10uM: inhibits diaphorase or oxidizes, flagging false PfG6PD hits. AID 504862. 39% of 820 active. diaphorase-coupled resazurin reduction, fluorescence, NADPH 10 uM. inhibition, % at 20 µM. shares compounds with PfG6PD inh;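 active = average inhibition reaching 50% or more with the compound at 20 µM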;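 note: resorufin red fluorescence formed as diaphorase reduces resazurin using NADPH; 0% = DMSO with enzyme and 100% = DMSO without enzyme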
Diaphorase 30uM: diaphorase inhibition or oxidation at 30 uM NADPH; shares compounds with PfG6PD inh; Diaphorase/resazurin coupled assay, resorufin fluorescence; inhibition, % at 20 µM; 29% of 820 active; AID 504863;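 active = inhibition averaging 50% or more, tested at 20 µM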;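 note: 0% = DMSO with enzyme and 100% = DMSO wells lacking diaphorase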
* = called active by the depositor; . = no result shown. An excerpt weighted towards active compounds, which were near 1.3% of everything screened.

SMILES | Diaphorase inh | PfG6PD inh | G6PDH counter | TbHK1 inh | HKDC1 inhibitor | PfG6PD confirm | others
CC(C)(C)Cc1c(-c2ccccc2)nc2ccc(Br)cn12 | . | 30 | . | . | . | .
C[N+]1=C(/C=C/Nc2ccccc2Cl)C(C)(C)c2ccccc21 | 11 | -6 | -6 | -28 | 13 | .
CCCn1c(/C=C/c2ccccc2)nc2ccccc21 | 0 | 59* | 4 | -41 | -4 | 10
COC(=O)C1=C(C)NC(C)=C(C(=O)OCC(C)C)C1c1ccccc1[N+](=O)[O-] (centres undefined) | . | 62* | . | . | -3 | 2
Cc1cccn2c(=O)c(C=O)c(N3CCSCC3)nc12 | . | -16 | . | -18 | 0 | .
O=[N+]([O-])c1cc2no[n+]([O-])c2cc1N1CCCCC1 | . | 129* | . | . | 0 | 111* | Diaphorase 10uM=80*;Diaphorase 30uM=58*
CCn1cc(C(=O)O)c(=O)c2cc(F)c(N3CCN(C(=S)NC(=O)c4ccccc4C)CC3)cc21 | . | 11 | . | -10 | -3 | .
Cc1ccc(NC(=O)CS(=O)(=O)c2cn(C)c3ccccc23)c(C)c1 | . | 16 | . | -8 | 1 | .
Cc1cc(C)c(S(=O)(=O)Nc2ccccc2-c2ccccc2)c(C)c1 | 23 | 85* | 15 | 8 | 16 | 8
COc1ccccc1CNC(=O)CN1C(=O)COc2ccc(S(=O)(=O)NC3CCCC3)cc21 | . | -1 | . | . | -4 | .
Cc1cc2cc(CN(CC3CCCO3)C(=O)c3cnccn3)c(=O)[nH]c2cc1C (centres undefined) | 7 | -3 | -5 | -12 | -6 | .
N=c1n(CCN2CCOCC2)c2ccccc2n1CC(=O)c1ccc(Cl)c(Cl)c1 | 3 | 114* | 11 | 2 | -1 | 1
Cc1ccc2nc(-c3sc4nc(C)cc(C)c4c3N)[nH]c2c1 | 2 | 77* | 2 | -4 | 0 | 12
O=C(CCCC(=O)Nc1ccc(Br)cc1)N/N=C/c1ccccc1 | . | 60* | . | . | -3 | 42
COc1ccc(C(=O)CCC(=O)Nc2ccc(N3CCCCC3)cc2)cc1OC | . | 3 | . | . | 4 | .
COc1ccc(NC(=O)CN(C)C(=O)CNC(=O)c2ccc3ccccc3c2)cc1 | . | 10 | . | . | 0 | .
COc1ccc([C@H]2CC(=O)C=C(c3ccc4ccn(C)c4c3)C2)cc1 | . | 10 | . | . | 3 | .
OC(CNCc1ccccc1)Cn1ccc2ccccc21 (centres undefined) | 4 | 3 | 16 | 3 | -10 | .
Cc1ccc(-c2cc(-c3ccc(Cl)cc3)c(C#N)c(N)n2)o1 | 6 | 96* | 8 | 3 | 18 | 1
COC(=O)c1c(NC(=O)Cc2ccccc2)sc2c1CCN(C(C)C)C2 | . | -11 | . | . | -3 | .
COc1cc(Nc2nc3ccccc3nc2NS(=O)(=O)c2ccc([N+](=O)[O-])cc2)cc(OC)c1OC | . | 5 | . | . | -1 | .
COC(=O)c1sc2nc(-c3ccco3)ccc2c1N | 35 | 76* | 0 | -22 | 6 | -4
CCCc1nnc(NC(=O)CCC(=O)N2CCN(S(=O)(=O)c3ccc(C)cc3)CC2)s1 | . | -8 | . | -1 | -2 | .
Cc1ccc(NC(=O)Cn2c(C)cc(C)c(C#N)c2=O)c(Cl)c1 | 9 | -17 | 5 | -10 | 1 | .
COC(=O)CCC(=O)OC1(C)C(=O)C2=CN(C3CC3)C(c3ccc(OC)cc3)=CC2=C(Br)C1=O (centres undefined) | . | 72* | . | . | 34 | 52* | Diaphorase 10uM=46;Diaphorase 30uM=49
SMILES | Diaphorase inh | PfG6PD inh | G6PDH counter | TbHK1 inh | HKDC1 inhibitor | PfG6PD confirm | others
CC1(C)CN(c2ccccc2)N(C(=O)c2ccc(C#N)cc2)C1=O | 0 | 95* | 4 | 2 | 14 | 68* | Diaphorase 10uM=1;Diaphorase 30uM=1
Cc1ccc(O)c(N=Cc2ccc(C)s2)c1 | 35 | 67* | 36 | 3 | 16 | 20
c1ccc2c(c1)CCN(c1nc3cc4c(cc3s1)OCCO4)C2 | 4 | 64* | -6 | 0 | 9 | 18
Nc1nc(Sc2ccc([N+](=O)[O-])c3nonc23)c2[nH]cnc2n1 | . | 122* | . | . | 24 | 109* | Diaphorase 10uM=97*;Diaphorase 30uM=85*
Cc1ccc(N(CCCCN2C(=O)c3ccccc3C2=O)C(=O)c2cccs2)cc1 | 16 | -2 | 0 | 7 | 0 | .
O=[N+]([O-])c1ccccc1OCCOCCOc1cccc2cccnc12 | 19 | 3 | -1 | 0 | -7 | .
COc1ccc(CCNC(=O)C2CC(=O)N(c3ccc(C)cc3)C2)cc1OC (centres undefined) | . | -12 | . | . | 4 | .
Cc1ccc(C)c(NC(=S)NNC(=O)c2cc3c(s2)CCC(C)C3)c1 (centres undefined) | 10 | -5 | -12 | 6 | -12 | .
Cc1ccn2c(Cc3ccccc3)c(-c3ccc(Br)cc3)nc2c1 | . | 108* | . | . | . | 25
O=C(CSc1nc2cc(Cl)ccc2s1)c1cc2ccccc2o1 | 0 | 64* | 2 | 5 | 0 | 5
Cc1ccc2cccc(Oc3ccc([N+](=O)[O-])cc3[N+](=O)[O-])c2n1 | 23 | 121* | -1 | -4 | -2 | 91* | Diaphorase 10uM=94*;Diaphorase 30uM=80*
Cc1cccc(-c2nc(Nc3cccc(O)c3)c3ccccc3n2)c1 | . | 12 | . | . | -3 | .
COc1cc(OC)c(C2CC(=O)N3CN(c4ccc(C)cc4)CSC3=C2C#N)cc1OC (centres undefined) | 46 | 89* | 44 | -22 | 16 | 40
CC1=C(C)C(=O)C(CCCCC#CCCCC#CCO)=C(C)C1=O | 44 | 89* | 57* | 7 | 30 | 31
Oc1ccc(/C=N/N=C(c2ccccc2)c2ccccc2)c(O)c1O | 75* | 75* | -28 | 4 | 19 | 73* | Diaphorase 10uM=51*;Diaphorase 30uM=35
CCCCNC(=O)/C(=C/c1ccco1)NC(=O)c1ccco1 | . | 16 | . | . | 3 | .
Cc1ccc(Nc2n[nH]c(=S)s2)c(C)c1 | . | 71* | . | . | . | 14
COc1ccc(N=Cc2sc(O)c3ccccc23)cc1 | -4 | 69* | 1 | 1 | 1 | -9
CCc1nc(Nc2ccncc2)c2oc3ccccc3c2n1 | 12 | 13 | -3 | -69 | -5 | .
CCSc1nc(C)cc(Oc2ccc(=O)n(C)n2)n1 | -4 | 0 | -1 | -2 | -10 | .
CCN(CC)CCN1C(=O)c2oc3ccccc3c(=O)c2C1c1ccc(F)cc1 (centres undefined) | 3 | 1 | 13 | -1 | -14 | .
O=C(CCSCCC(=O)NN=Cc1cccc(Cl)c1)NN=Cc1cccc(Cl)c1 | . | 86* | . | . | 18 | 88* | Diaphorase 10uM=79*;Diaphorase 30uM=66*
COC(=O)c1cc2ccccc2c(-c2c(OC)c(C(=O)OC)cc3ccccc23)c1OC | 29 | 89* | 6 | 0 | 5 | 33
COc1ccc(N2C(=O)C3CC(C)=C(C)CC3C2=O)c(OC)c1 (centres undefined) | -6 | -2 | 1 | -5 | -2 | .
Nc1nc2ccccc2n1/N=C/c1ccc(Br)cc1 | 3 | 66* | -7 | -2 | 0 | -4
CC(=O)c1cccc(NC(=S)N2CCc3ccccc32)c1 | . | 9 | . | . | 2 | .
